NR3A LBD binder: binders of NR3A ligand-binding domain, primary screen, biophysical, differential scanning fluorimetry, uHTS; actives 2.5% (n = 340,000); Tm shift relative to glycine control, % at 25 µM; NR3A LBD differential scanning fluorimetry, Tm shift; 0% = protein alone, 100% = glycine-bound protein; Glutamate receptor ionotropic, NMDA 3A (GRIN3A) ligand-binding domain;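 active means melting temperature shift of at least 10% of the positive control shift, at one fixed dose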
Rtt109 HAT inh: inhibitors of C. albicans Rtt109/Vps75 HAT, primary screen, biochemical, ThioGlo CoA-SH fluorescence, plate reader; actives 0.16% (n = 330,000); purified Rtt109/Vps75, 4 h; inhibition, % at 34.9 µM;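 active means inhibition of at least 50% in every replicate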
Target sequence (Q5AAJ8 whole entry, looked up): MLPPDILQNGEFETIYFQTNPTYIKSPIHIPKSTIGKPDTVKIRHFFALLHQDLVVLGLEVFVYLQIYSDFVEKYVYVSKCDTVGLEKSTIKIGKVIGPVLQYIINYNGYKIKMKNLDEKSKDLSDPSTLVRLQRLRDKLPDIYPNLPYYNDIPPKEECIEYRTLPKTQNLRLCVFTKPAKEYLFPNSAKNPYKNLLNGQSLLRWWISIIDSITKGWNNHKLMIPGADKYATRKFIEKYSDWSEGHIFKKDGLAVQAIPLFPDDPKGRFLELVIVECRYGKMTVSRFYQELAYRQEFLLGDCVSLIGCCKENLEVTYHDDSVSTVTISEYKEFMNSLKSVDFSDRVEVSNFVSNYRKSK
T cell HTS: modulators of CD8 T cell-vesicle binding, primary screen, mouse 2C CD8+ T cells, flow cytometry. 2C CD8+ T cell-vesicle binding; active compounds read low. response (vesicle binding), % at 7 µM. actives 0.068% (n = 330,000). AID 2052, 2009;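 active means response, share of CD8 T cells binding vesicles, and their 90th percentile fluorescence all below set limits, cut at about 80% in these data, passing the limit was not always enough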;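 further: values below 100% mean blocked vesicle binding to the CD8+ T cells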
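Assay system – 2C mouse CD8+ T cells · Also added – QL9-loaded Drosophila micro-vesicles · Timing – Cell–vesicle co-incubation 1.5 h at 37 °C, staining 20 min on ice · Signal – flow cytometry of vesicle-bound cells · Measure – percent CD8+ FL2 mean versus row control · Controls – Peptide-free naked vesicles (low) and QL9 vesicles with 0.7% DMSO vehicle (high)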
GASC-1 inh: inhibitors of GASC-1 histone demethylase, primary screen, biochemical, fluorescence, DELFIA europium; Lysine-specific demethylase 4C (Homo sapiens), Q9H3R0; GST-JMJD2C(1-420) H3K9me3 demethylation; inhibition, % at 2.35 µM; actives 0.069% (n = 330,000); AID 2099, 2009;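 active means more than half of a compound's replicate wells show inhibition beyond 50%, single wells judged on their own value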;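 further: signal counts dimethyl H3K9 product captured on neutravidin plate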
Large screens that a line does not name were inactive. Hits are enriched below; roughly 2.8% of the tested compounds scored in any of these assays.

O=S(=O)(c1ccc(F)cc1)N1CCN(S(=O)(=O)c2cc(F)ccc2F)CC1	none
C[C@H](CO)N1C[C@H](C)[C@@H](CN(C)C)Oc2c(NS(=O)(=O)c3cccs3)cccc2C1=O	none
Cc1ccc(C)c(S(=O)(=O)Nc2ccc(C(=O)N3CCCCC3)cc2)c1	NR3A LBD binder 14
O=C(NCc1ccc(Cl)cc1)c1ccc(-c2ccccc2C(F)(F)F)o1	NR3A LBD binder 438
COc1ccccc1NC(=S)N(Cc1ccccc1)Cc1ccccn1	NR3A LBD binder 13
Cc1ccc2nc(-c3ccc(SCC(=O)Nc4ccc5c(c4)OCCO5)nc3)[nH]c2c1	NR3A LBD binder 26
CCN(CC)C(=O)[C@H]1C[C@H](CC(=O)NCCc2ccccn2)C(=O)N2CCc3c([nH]c4cc(CCC(=O)N(C)C)ccc34)[C@]12C	none (no result: T cell HTS, GASC-1 inh)
Cc1ccccc1C(=O)Nc1ccc(C(=O)N/N=C/c2ccc(F)cc2)cc1	NR3A LBD binder 26
O=C(COC(=O)c1c2c(nc3ccccc13)/C(=C/c1cccc([N+](=O)[O-])c1)CCC2)NC1CCS(=O)(=O)C1 (stereo unspecified)	NR3A LBD binder 11
COc1ccc(NC(=O)c2cc(-c3ccccc3OC)on2)cc1	none
CCOc1ccc(/C=C(\C(=O)O)c2ccc(S(=O)(=O)N3CCCCC3)s2)cc1OC	NR3A LBD binder 18
COc1cc(C(=O)Nc2ccccc2N2CCOCC2)ccc1OCc1c(C)noc1C	NR3A LBD binder 11.5
CCOC(=O)C1=C(C)NC(C)=C(C(=O)OCC)C1c1ccccc1/C=C/C(=O)OC(C)(C)C	none (no result: NR3A LBD binder, Rtt109 HAT inh)
O=C(NCCc1nnc2ccc(N3CCCC3)nn12)c1ccccc1	none
COc1ccc(S(=O)(=O)N2CCN(c3ncccn3)CC2)cc1	none
C=CCn1c(C)cc(C(=O)COC(=O)CNC(=O)c2ccccc2)c1C	NR3A LBD binder 13
CN=C1N(C)C[C@@H]2[C@@H]3C(=O)N(C)C(=O)[C@@H]3[C@](C)(C(=O)OC)N12	none (no result: T cell HTS, GASC-1 inh)
Cc1ccc(-c2cc(C(=O)Nc3ccc(S(=O)(=O)Nc4nccs4)cc3)c3ccccc3n2)c(C)c1	NR3A LBD binder 14.9
Cc1ccc(/C=C/C(=O)OCC(=O)NC(=O)NCc2ccco2)cc1	none
O=S(=O)(N/N=C/c1c(F)cccc1Cl)c1ccccc1	NR3A LBD binder 10
Cc1c(O)ccc(/C=N/Nc2nc(-c3cccnc3)nc3ccccc23)c1O	NR3A LBD binder 28.8
COc1cc(C(=O)Nc2cccc(-c3nc4ccccc4o3)c2C)cc(OC)c1OC	none (no result: T cell HTS)
CN(C)c1nc(N/N=C/c2c[nH]c3ccccc23)nc(N2CCOCC2)n1	none
CCC(C)NC(=O)C1CCN(S(=O)(=O)c2cc([N+](=O)[O-])ccc2Cl)CC1 (stereo unspecified)	Rtt109 HAT inh 54
O=S(=O)(Nc1cccc(-n2cnnn2)c1)c1ccc(F)cc1	none (no result: NR3A LBD binder, T cell HTS, GASC-1 inh)
Cc1cccc(NC(=O)CSc2nsc(SCC(=O)Nc3cccc(C)c3)c2C#N)c1	NR3A LBD binder 14
O=C(CSc1nnc(-c2ccc(O)cc2)o1)Nc1ccccc1	NR3A LBD binder 14
Cc1ccc2oc(-c3cccc(NC(=O)/C=C/c4cccc([N+](=O)[O-])c4)c3C)nc2c1	NR3A LBD binder 17
CC(=O)Nc1cc(Cl)c(N=Cc2ccc(O)cc2O)cc1Cl	none (no result: Rtt109 HAT inh)
O=C1c2cccnc2C(=O)N1Cc1ccc(F)cc1S(=O)(=O)NCc1ccco1	none
CC(Nc1nc2ncn(Cc3ccccc3)c2c(=O)[nH]1)C(=O)O (stereo unspecified)	NR3A LBD binder 14.6
Cc1ccc(OCCNC(=O)c2cncc(Br)c2)cc1C	none
COc1ccc(C(=O)Nc2ccc(C(=O)Nc3nccs3)cc2)cc1[N+](=O)[O-]	NR3A LBD binder 22
C[C@H](CO)N1C[C@H](C)[C@@H](CN(C)Cc2ccccc2)Oc2ccc(NC(=O)Cn3cnnn3)cc2C1=O	none
CCOc1ccc(NC(=O)CC2C(=O)N(C)C(=S)N2Cc2ccco2)cc1 (stereo unspecified)	NR3A LBD binder 17.4
CCc1ccc(C(C)NC(=O)Cc2ccc(F)cc2)cc1 (stereo unspecified)	none
CCCc1nn(C)c(C(=O)Nc2cccc(CC)c2)c1Cl	NR3A LBD binder 11.8
O=C(OCC(=O)C12CC3CC(CC(C3)C1)C2)c1ccc(O)cc1O	NR3A LBD binder 28.6
O=C(/C=C/c1ccc2c(c1)OCO2)Nc1ccc(Cl)cn1	none (no result: Rtt109 HAT inh)
COc1cccc(-c2csc(N3CCN(C(=S)Nc4ccc(Cl)cc4)CC3)n2)c1	NR3A LBD binder 10 (no result: Rtt109 HAT inh)
CCN1C(=O)[C@H]2[C@@H](c3ccc(Cl)cc3)N3C(=O)CN(CCOC)C(=O)[C@@]3(Cc3ccccc3)[C@H]2C1=O	none
CCCc1c(C(=O)N/N=C/c2cccnc2)nnn1-c1nonc1N	NR3A LBD binder 32
OCCN(CCO)c1ccc(C(c2ccc(Cl)cc2)c2ccc(N(CCO)CCO)cc2Cl)c(Cl)c1	NR3A LBD binder 28
O=C(Nc1nnc(S(=O)(=O)N2CCN(c3ccc(F)cc3)CC2)s1)c1ccccc1	none
CCOc1ccc(N2CC(C(=O)NCC(=O)Nc3ccc(F)c(F)c3F)CC2=O)cc1 (stereo unspecified)	none
O=C(C1CC(=O)N(c2ccc3c(c2)OCCO3)C1)N1CCN(Cc2ccccc2F)CC1 (stereo unspecified)	none
Cc1ccc(-c2cc(-c3ccccc3)no2)cc1	none
O=C(NN(Cc1ccccc1)Cc1ccccc1)c1ccccc1	none (no result: T cell HTS, GASC-1 inh)
Cc1ccc(NC(=O)O/N=C/c2ccc(N(C)C)cc2)cc1	NR3A LBD binder 19
COc1ccc(C(=O)Nc2ccc(S(=O)(=O)NC(C)(C)C)cc2)cc1[N+](=O)[O-]	NR3A LBD binder 28.2
COc1cc(CN2CCN(C(=O)CC(C)C)CC2)c([N+](=O)[O-])cc1OC	none
Cc1ccccc1NS(=O)(=O)c1cc(C(=O)Nc2cccc([N+](=O)[O-])c2)ccc1C	NR3A LBD binder 24
C/C(=N\O)c1ccc(N2C(=O)C3CC=C(Cl)CC3C2=O)cc1 (stereo unspecified)	none
CCn1c(=O)c(C(=O)NCCc2ccc(Cl)cc2)c(O)c2ccccc21	GASC-1 inh 60
Cc1ccc(NC(=O)C(OC(=O)c2ccc(NC(N)=O)cc2)c2ccccc2)cc1Cl (stereo unspecified)	NR3A LBD binder 26
O=C(CCNS(=O)(=O)c1ccc(Cl)cc1)N1CCCCCC1	NR3A LBD binder 11
O=C(Nc1ccc(OCC(F)(F)C(F)F)c(C(F)(F)F)c1)c1ccccc1	NR3A LBD binder 26.9

High-throughput results as filed in PubChem BioAssay.
